Consider 2 compounds from ChEMBL document CHEMBL3091449, “Synthesis and antimicrobial profile of N-substituted imidazolium oximes and their monoquaternary salts against multidrug resistant bacteria” (2013).

The term MIC denotes the lowest concentration that inhibits growth of the organism. The low end stands for greater potency, the high end for weaker potency.

Holding throughout (type): functional
For experiment [1], the system named is Aeromonas hydrophila. In words: Antibacterial activity against Aeromonas hydrophila FNSST 014 after 18 to 24 hrs by two-fold broth microdilution assay. A digest of the protocol:
(§1)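 CLSI two-fold broth microdilution was used. Compounds were dissolved in DMSO, brought to 10 mg/mL in medium, then serially diluted in Mueller Hinton broth over 400–0.09 µg/mL. Overnight MHB cultures were diluted to 10^6 CFU/mL, and 10 µL was added per well. Plates were incubated 18–24 h at 37 °C, then 0.2 mg/mL INT was added for 30 min at 37 °C. MIC was the lowest concentration with no visible growth or pink colour, triplicate.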

For experiment [2], the system named is Aeromonas hydrophila. In words: Antibacterial activity against Aeromonas hydrophila FNSST 014 assessed as diameter of zone of inhibition at 250 ug/disc after 24 hrs by disc diffusion method. To be noted: FNSST 014, 24 h, read-out: DIZ. A digest of the protocol:
(§2)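 Bacteria were grown overnight at 37 °C in TSB to about 10^6 cfu/mL, and 100 µL was spread on Mueller Hinton agar. Sterile 6 mm discs were each loaded with 25 µL of a 10 mg/mL stock in 96% ethanol, giving 250 µg/disc. Ethanol served as the negative control. Plates were incubated 24 h at 37 °C. Inhibition zone diameter was measured including the disc, in triplicate, as mean ± SE.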
(In general: A growth-free zone around the sample is the usual read-out of agar diffusion tests.)

The subject of experiment [3] is Klebsiella pneumoniae. In words: Antibacterial activity against Klebsiella pneumoniae FNSST 011 assessed as diameter of zone of inhibition at 250 ug/disc after 24 hrs by disc diffusion method. Particulars: FNSST 011, 24 h, read-out: DIZ. A digest of the protocol:
as §2

The test system of experiment [4] is Enterococcus faecalis. In words: Antibacterial activity against Enterococcus faecalis ATCC 29212 assessed as diameter of zone of inhibition at 250 ug/disc after 24 hrs by disc diffusion method. To be noted: ATCC 29212, 24 h, read-out: DIZ. The method in brief:
as §2

Experiment [5] concerns Escherichia coli. The experiment is described as follows: Antibacterial activity against Escherichia coli FNSST 982 after 18 to 24 hrs by two-fold broth microdilution assay. The method in brief: as §1
Background: In broth dilution the organism is exposed to a series of concentrations in liquid medium.

Experiment [6] relates to Klebsiella pneumoniae. In words: Antibacterial activity against Klebsiella pneumoniae FNSST 011 after 18 to 24 hrs by two-fold broth microdilution assay. A digest of the protocol: as §1
Experiment [7] has as its system Pseudomonas aeruginosa. The experiment is described as follows: Antibacterial activity against Pseudomonas aeruginosa FNSST 982 assessed as diameter of zone of inhibition at 250 ug/disc after 24 hrs by disc diffusion method. To be noted: FNSST 982, 24 h, read-out: DIZ. A digest of the protocol: as §2
Experiment [8] has as its system Escherichia coli. In words: Antibacterial activity against Escherichia coli FNSST 982 assessed as diameter of zone of inhibition at 250 ug/disc after 24 hrs by disc diffusion method. Particulars: FNSST 982, 24 h, read-out: DIZ. A digest of the protocol: as §2
Experiment [9] relates to Clostridium perfringens. In words: Antibacterial activity against Clostridium perfringens FNSST 4999 after 18 to 24 hrs by two-fold broth microdilution assay. The method in brief: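 CLSI two-fold broth microdilution. Compounds dissolved in DMSO, 10 mg/mL stock, serially diluted to 400–0.09 µg/mL in Mueller Hinton broth. Wells inoculated with 10^6 CFU/mL bacteria and incubated 18–24 h at 37 °C. 0.2 mg/mL INT added for 30 min. MIC taken as the lowest concentration with no visible growth or pink colour. Triplicate.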

Experiment [10] relates to Aspergillus fumigatus. In words: Antifungal activity against Aspergillus fumigatus FNSST 3833 assessed as diameter of zone of inhibition at 250 ug/disc after 72 hrs by disc diffusion method. Particulars: FNSST 3833, 72 h, read-out: DIZ. The method in brief:
(§3)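 Fungi were grown overnight at 30 °C in Sabouraud dextrose broth to 10^4 cfu/mL, and 100 µL was spread on Sabouraud dextrose agar. 6 mm discs carried 250 µg (25 µL of a 10 mg/mL stock in 96% ethanol), with ethanol as the negative control. Incubation was at 30 °C for 48 h (yeast) or 72 h (molds). Zone diameter was read including the disc, in triplicate, mean ± SE.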

The subject of experiment [11] is Clostridium perfringens. The experiment is described as follows: Antibacterial activity against Clostridium perfringens FNSST 4999 assessed as diameter of zone of inhibition at 250 ug/disc after 24 hrs by disc diffusion method. To be noted: FNSST 4999, 24 h, read-out: DIZ. A digest of the protocol:
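Disc diffusion per CLSI: 100 µL of 10^6 cfu/mL bacterial suspension spread on Mueller Hinton agar. 6 mm discs loaded with 25 µL of 10 mg/mL compound stock in 96% ethanol (250 µg/disc); ethanol as negative control. Incubated 24 h at 37 °C. Inhibition zone diameter measured in mm including the disc, triplicate, reported as mean ± SE.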

The test system of experiment [12] is Candida albicans. The experiment is described as follows: Antifungal activity against Candida albicans ATCC 10231 assessed as diameter of zone of inhibition at 250 ug/disc after 48 hrs by disc diffusion method. Particulars: ATCC 10231, 48 h, read-out: DIZ. The method in brief: as §3
Experiment [13] deals with Staphylococcus aureus. In words: Antibacterial activity against Staphylococcus aureus ATCC 25923 after 18 to 24 hrs by two-fold broth microdilution assay. The method in brief:
as §1

Experiment [14] deals with Bacillus cereus. The experiment is described as follows: Antibacterial activity against Bacillus cereus ATCC 11778 after 18 to 24 hrs by two-fold broth microdilution assay. The method in brief: as §1
Experiment [15] concerns Staphylococcus aureus. In words: Antibacterial activity against Staphylococcus aureus ATCC 25923 assessed as diameter of zone of inhibition at 250 ug/disc after 24 hrs by disc diffusion method. To be noted: ATCC 25923, 24 h, read-out: DIZ. The method in brief: as §2
In experiment [16] the test system is Enterococcus faecalis. In words: Antibacterial activity against Enterococcus faecalis ATCC 29212 after 18 to 24 hrs by two-fold broth microdilution assay. A digest of the protocol:
as §1

Experiment [17] has as its system Pseudomonas aeruginosa. In words: Antibacterial activity against Pseudomonas aeruginosa FNSST 982 after 18 to 24 hrs by two-fold broth microdilution assay. A digest of the protocol:
as §1

Experiment [18] relates to Talaromyces funiculosus. In words: Antifungal activity against Penicillium funiculosum FNSST 3724 assessed as diameter of zone of inhibition at 250 ug/disc after 72 hrs by disc diffusion method. Particulars: FNSST 3724, 72 h, read-out: DIZ. A digest of the protocol: as §3
The subject of experiment [19] is Bacillus cereus. The experiment is described as follows: Antibacterial activity against Bacillus cereus ATCC 11778 assessed as diameter of zone of inhibition at 250 ug/disc after 24 hrs by disc diffusion method. To be noted: ATCC 11778, 24 h, read-out: DIZ. The method in brief:
as §2

For experiment [20], the system named is Pseudomonas aeruginosa. The experiment is described as follows: Ratio of gentamicin MIC to compound MIC for Pseudomonas aeruginosa FNSST 982.
For experiment [21], the system named is Pseudomonas aeruginosa. The experiment is described as follows: Ratio of cefotaxime MIC to compound MIC for Pseudomonas aeruginosa FNSST 982.
The subject of experiment [22] is Escherichia coli. In words: Ratio of gentamicin MIC to compound MIC for Escherichia coli FNSST 982.

SMILES strings stand for the structures. ≈ marks a conversion by molar mass, not a printed value.

Consider `O/N=C/c1nccn1Cc1ccccc1`, for which the MIC in experiment [1] turned out to be 25 µg/mL (≈ 124 µM); in experiment [5], 25 µg/mL (≈ 124 µM); in [6] it was 25 µg/mL (≈ 124 µM); in experiment [9], 50 µg/mL (≈ 248 µM); in [13], 6.25 µg/mL (≈ 31.1 µM); in experiment [14], 6.25 µg/mL (≈ 31.1 µM). Further, the MIC in experiment [16] is 6.25 µg/mL (≈ 31.1 µM); in [17], 12.5 µg/mL (≈ 62.1 µM). In addition, the zone of inhibition at 250 µg/disc worked out at 10.1 mm in experiment [2]; 15.8 mm in [3]; 14.9 mm in experiment [4]; 17.9 mm in [7]; 17.3 mm in experiment [8]; 11.5 mm in [10]. Moreover, the zone of inhibition at 250 µg/disc came to 15.9 mm in experiment [11]; 17.2 mm in experiment [12]; 10.8 mm in experiment [15]; 17.6 mm in experiment [18]; 17.5 mm in experiment [19]. For the same compound, the Ratio in [20] came out at 5.
Turning to `Cc1ccc(-[n+]2ccn(Cc3ccccc3)c2/C=N/O)cc1.[Br-]`, the results for the Ratio in [21], in experiment [22] and in experiment [20] were 115, 2.5 and 450, respectively. The MIC in experiment [1] stood at 12.5 µg/mL; in experiment [5] it was 3.12 µg/mL; in experiment [6], 12.5 µg/mL; in experiment [9], 25 µg/mL; in experiment [13], 6.25 µg/mL; in experiment [14], 12.5 µg/mL. For the same compound, the MIC in [16] worked out at 25 µg/mL; in experiment [17], 0.14 µg/mL. The zone of inhibition at 250 µg/disc in experiment [2] worked out at 16.6 mm; in experiment [3], 16.3 mm; in [4], 14.5 mm; in experiment [7], 20.6 mm; in experiment [8], 17.7 mm; in experiment [10], 20.3 mm. Also, the zone of inhibition at 250 µg/disc in experiment [11] amounted to 20.7 mm; in experiment [12] it was 20.8 mm; in experiment [15], 18.4 mm; in [18] it was 18.4 mm; in experiment [19] it was 12.2 mm.
